ChEMBL document CHEMBL4813947, “New dual ATP-competitive inhibitors of bacterial DNA gyrase and topoisomerase IV active against ESKAPE pathogens” (Eur J Med Chem, 2021)
In brackets after ≈: the same amount, converted by molar mass.

Tests used:
DNA gyrase [1] = target: DNA gyrase (Staphylococcus aureus, UniProt P0A0K8+P20831); test: Inhibition of Staphylococcus aureus DNA gyrase assessed reduction in supercoiling of relaxed pNO1 DNA measured after 30 mins by fluorescence assay
[2] = Inhibition of Staphylococcus aureus topoisomerase assessed as reduction in relaxation of supercoiled pNO1 DNA measured after 30 mins by fluorescence assay
Outline: (§1)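 Enzyme run per an earlier-reported procedure; IC50 fitted from seven inhibitor concentrations, mean of three independent measurements.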

Staphylococcus aureus [3] = test: Antibacterial activity against methicillin-resistant Staphylococcus aureus ATCC 43300 assessed as inhibition of bacterial growth by CLSI protocol based broth microdilution assay; assay type: functional
Outline: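 Minimum inhibitory concentration by standard serial broth microdilution following CLSI guidelines. Medium was MHBII broth (22 g/L powder: beef extract, casein acid hydrolysate, starch), with MHBII agar (14 g agar per L broth). Where noted, assayed without and with efflux pump substrate phenylalanine-arginine β-naphthylamide (PAβN).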

Enterococcus faecalis = test: Antibacterial activity against Enterococcus faecalis ATCC 29212 assessed as inhibition of bacterial growth by CLSI protocol based broth microdilution assay; assay type: functional
Escherichia coli = test: Antibacterial activity against Escherichia coli ATCC 25922 assessed as inhibition of bacterial growth by CLSI protocol based broth microdilution assay; assay type: functional
[4] = Inhibition of Escherichia coli topoisomerase assessed as reduction in relaxation of supercoiled pNO1 DNA measured after 30 mins by fluorescence assay
Outline: as §1

Staphylococcus aureus [5] = test: Antibacterial activity against Staphylococcus aureus ATCC 29213 assessed as inhibition of bacterial growth by CLSI protocol based broth microdilution assay; assay type: functional
Klebsiella pneumoniae = test: Antibacterial activity against Klebsiella pneumoniae ATCC 10031 assessed as inhibition of bacterial growth by CLSI protocol based broth microdilution assay; assay type: functional
Pseudomonas aeruginosa = test: Antibacterial activity against Pseudomonas aeruginosa ATCC 27853 assessed as inhibition of bacterial growth by CLSI protocol based broth microdilution assay; assay type: functional
Acinetobacter baumannii = test: Antibacterial activity against Acinetobacter baumannii ATCC 17978 assessed as inhibition of bacterial growth by CLSI protocol based broth microdilution assay; assay type: functional
DNA gyrase [6] = target: DNA gyrase (Escherichia coli, UniProt P0AES4+P0AES6); test: Inhibition of Escherichia coli DNA gyrase assessed as reduction in supercoiling of relaxed pNO1 DNA measured after 30 mins by fluorescence assay

IC50 (DNA gyrase [1]) [nM]	IC50 [2] [nM]	IC50 [4] [nM]	Structure (SMILES)	MIC (Staphylococcus aureus [3]) [µg/mL]	MIC (Enterococcus faecalis) [µg/mL]	MIC (Escherichia coli) [µg/mL]	MIC (Staphylococcus aureus [5]) [µg/mL]	MIC (Klebsiella pneumoniae) [µg/mL]	MIC (Pseudomonas aeruginosa) [µg/mL]	MIC (Acinetobacter baumannii) [µg/mL]	IC50 (DNA gyrase [6]) [nM]
< 10	13	170	Cc1[nH]c(C(=O)Nc2nc3c(OCc4cccc(C(=O)O)c4)cc(C(=O)O)cc3s2)c(Cl)c1Cl								< 10
> 1000	300	> 1000	O=C(O)c1ccc2nc(NC(=O)c3cc(Br)c(Br)[nH]3)sc2c1								
> 1000	> 1000	> 1000	Cc1[nH]c(C(=O)Nc2nc3cc(C(=O)O)ccc3s2)c(Cl)c1Cl								
59	320	490	Cc1[nH]c(C(=O)Nc2nc3ccc(C(N)=O)cc3s2)c(Cl)c1Cl								
48	160	> 1000	Cc1[nH]c(C(=O)Nc2nc3c(OCCN)cc(C(=O)O)cc3s2)c(Cl)c1Cl								< 10
> 1000	> 1000	> 1000	COc1ccc2nc(NC(=O)c3[nH]c(C)c(Cl)c3Cl)sc2c1								> 1000
> 1000	> 1000	> 1000	Cc1[nH]c(C(=O)Nc2nc3ccc(C#N)cc3s2)c(Cl)c1Cl								> 1000
< 10	12	260	Cc1[nH]c(C(=O)Nc2nc3c(OCc4ccc(C(=O)O)cc4)cc(C(=O)O)cc3s2)c(Cl)c1Cl								< 10
310	> 1000	> 1000	Cc1[nH]c(C(=O)Nc2nc3ccc(C(=O)NCC#N)cc3s2)c(Cl)c1Cl								
> 1000	> 1000	> 1000	Cc1[nH]c(C(=O)N(c2nc3ccc(C(=O)O)cc3s2)C(C)C)c(Cl)c1Cl								
17	66	220	Cc1[nH]c(C(=O)Nc2nc3c(OCCN4CCOCC4)cc(C(=O)O)cc3s2)c(Cl)c1Cl								< 10
170	240	180	O=C(O)c1cc(O)c2nc(NC(=O)c3cc(Br)c(Br)[nH]3)sc2c1								
100	520	> 1000	Cc1[nH]c(C(=O)Nc2nc3c(OCCN4CCOCC4)cc(C(=O)NCC#N)cc3s2)c(Cl)c1Cl								< 10
500	> 1000	280	O=C(O)c1ccc2nc(NC(=O)c3cc(Cl)c(Cl)[nH]3)sc2c1								
> 1000	> 1000	> 1000	Cc1[nH]c(C(=O)Nc2nc3c(OCc4ccccc4)cc(C(N)=O)cc3s2)c(Cl)c1Cl								
> 1000	> 1000	> 1000	O=C(NO)c1ccc2nc(NC(=O)c3cc(Br)c(Br)[nH]3)sc2c1								
> 1000	> 1000	> 1000	Cc1[nH]c(C(=O)Nc2nc3c(OCc4ccccc4)cc(C#N)cc3s2)c(Cl)c1Cl								> 1000

Structure (SMILES)	IC50 (DNA gyrase [1]) [nM]	IC50 [2] [nM]	IC50 [4] [nM]	MIC (Staphylococcus aureus [3]) [µg/mL]	MIC (Enterococcus faecalis) [µg/mL]	MIC (Escherichia coli) [µg/mL]	MIC (Staphylococcus aureus [5]) [µg/mL]	MIC (Klebsiella pneumoniae) [µg/mL]	MIC (Pseudomonas aeruginosa) [µg/mL]	MIC (Acinetobacter baumannii) [µg/mL]	IC50 (DNA gyrase [6]) [nM]
Cc1[nH]c(C(=O)Nc2nc3cc(O)c(C(=O)O)cc3s2)c(Cl)c1Cl	61	46	95	4 (≈ 10.4 µM)	1 (≈ 2.59 µM)	> 64	16 (≈ 41.4 µM)	8 (≈ 20.7 µM)	> 64	> 64	< 10
Cc1[nH]c(C(=O)Nc2nc3c(O)cc(C(=O)O)cc3s2)c(Cl)c1Cl	22	120	130	4 (≈ 10.4 µM)	2 (≈ 5.18 µM)	> 64	16 (≈ 41.4 µM)	4 (≈ 10.4 µM)	> 64	> 64	< 10
CCN(C(=O)c1[nH]c(C)c(Cl)c1Cl)c1nc2ccc(C(=O)O)cc2s1	32	230	> 1000	8 (≈ 20.1 µM)	0.125 (≈ 0.314 µM)	32 (≈ 80.3 µM)	0.125 (≈ 0.314 µM)	16 (≈ 40.2 µM)	> 64	16 (≈ 40.2 µM)	< 10
Cc1[nH]c(C(=O)Nc2nc3ccc(C(=O)O)cc3s2)c(Cl)c1Cl		66	500	0.125 (≈ 0.338 µM)	0.125 (≈ 0.338 µM)	4 (≈ 10.8 µM)	1 (≈ 2.7 µM)	1 (≈ 2.7 µM)	8 (≈ 21.6 µM)	4 (≈ 10.8 µM)	
Cc1[nH]c(C(=O)Nc2nc3ccc(C(=O)NO)cc3s2)c(Cl)c1Cl	720	> 1000	> 1000	32 (≈ 83.1 µM)	0.5 (≈ 1.3 µM)	> 64	64 (≈ 166 µM)	> 64	> 64	> 64	
Cc1[nH]c(C(=O)N(c2nc3ccc(C(=O)O)cc3s2)C2CC2)c(Cl)c1Cl	> 1000	> 1000	> 1000	2 (≈ 4.87 µM)	0.25 (≈ 0.609 µM)	> 64	2 (≈ 4.87 µM)	64 (≈ 156 µM)	> 64	> 64	
COc1cc(C(=O)O)cc2sc(NC(=O)c3[nH]c(C)c(Cl)c3Cl)nc12	44	390	160	0.5 (≈ 1.25 µM)	0.25 (≈ 0.625 µM)	64 (≈ 160 µM)	2 (≈ 5 µM)	2 (≈ 5 µM)	64 (≈ 160 µM)	16 (≈ 40 µM)	< 10
Cc1[nH]c(C(=O)Nc2nc3ccc(C(=O)O)cc3s2)c(Cl)c1Br	24	61	220	2 (≈ 4.82 µM)	0.0625 (≈ 0.151 µM)	> 64	0.125 (≈ 0.301 µM)	2 (≈ 4.82 µM)	8 (≈ 19.3 µM)	4 (≈ 9.65 µM)	< 10
Cc1[nH]c(C(=O)Nc2nc3ccc(C(=O)NCCC(=O)O)cc3s2)c(Cl)c1Cl	71	40	210	8 (≈ 18.1 µM)	2 (≈ 4.53 µM)	> 64	32 (≈ 72.5 µM)	8 (≈ 18.1 µM)	> 64	> 64	< 10
Cc1[nH]c(C(=O)Nc2nc3c(OCc4ccccc4)cc(-c4nnn[nH]4)cc3s2)c(Cl)c1Cl	26	89		4 (≈ 7.99 µM)	0.125 (≈ 0.25 µM)	> 64	4 (≈ 7.99 µM)	> 64	> 64	> 64	
Cc1[nH]c(C(=O)Nc2nc3c(OCc4ccccc4)cc(C(=O)NCC#N)cc3s2)c(Cl)c1Cl	180	> 1000	> 1000	4 (≈ 7.78 µM)	16 (≈ 31.1 µM)	> 64	4 (≈ 7.78 µM)	> 64	> 64	> 64	< 10
Cc1[nH]c(C(=O)Nc2nc3c(OCc4cccs4)cc(C(=O)O)cc3s2)c(Cl)c1Cl	< 10	88	300	0.5 (≈ 1.04 µM)	0.0163 (≈ 0.0338 µM)	8 (≈ 16.6 µM)	0.0625 (≈ 0.13 µM)	4 (≈ 8.29 µM)	4 (≈ 8.29 µM)	1 (≈ 2.07 µM)	< 10
Cc1[nH]c(C(=O)Nc2nc3c(OCc4ccccc4)cc(C(=O)O)cc3s2)c(Cl)c1Cl		68		0.0625 (≈ 0.131 µM)	< 0.0212	16 (≈ 33.6 µM)	0.5 (≈ 1.05 µM)	1 (≈ 2.1 µM)	2 (≈ 4.2 µM)	2 (≈ 4.2 µM)	
Cc1[nH]c(C(=O)Nc2nc3c(F)cc(C(=O)O)cc3s2)c(Cl)c1Cl	17	240	200	0.0625 (≈ 0.161 µM)	0.0625 (≈ 0.161 µM)	16 (≈ 41.2 µM)	0.5 (≈ 1.29 µM)	4 (≈ 10.3 µM)	64 (≈ 165 µM)	8 (≈ 20.6 µM)	< 10
Cc1[nH]c(C(=O)Nc2nc3ccc(-c4nnn[nH]4)cc3s2)c(Cl)c1Cl	25	270	660	16 (≈ 40.6 µM)	1 (≈ 2.54 µM)	> 64	16 (≈ 40.6 µM)	16 (≈ 40.6 µM)	> 64	> 64	< 10
Cc1[nH]c(C(=O)Nc2nc3c(OCc4cccc(F)c4)cc(C(=O)O)cc3s2)c(Cl)c1Cl	< 10	< 10		0.0625 (≈ 0.126 µM)	0.001 (≈ 0.00202 µM)		0.0625 (≈ 0.126 µM)	> 64	64 (≈ 129 µM)	2 (≈ 4.05 µM)	
